In ChEMBL document CHEMBL3124940, “Design, synthesis and biological evaluation of D-ring opened galantamine analogs as multifunctional anti-Alzheimer agents” (Eur J Med Chem, 2014):
Calls of active or inactive are those of the source. No cut-off for these calls is given here.

Legend:
Rattus norvegicus [1] = assay: Toxicity in Wistar rat assessed as GSSG level in liver at 6 umol/100 g body weight, ip by fluorometric analysis relative to control; assay type: organism-based; conditions: in vivo
How it was run: (§1)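 Rats dosed i.p.; tissues taken after 24 h. For GSH/GSSG, tissue homogenized in 11 volumes of 0.2 M sodium phosphate (5 mM EDTA, pH 8.0) plus 4 volumes of 25% metaphosphoric acid and centrifuged 12 000 × g, 4 °C, 30 min; supernatant read photometrically (GSH) or fluorometrically (GSSG). Lipid peroxidation products measured as TBARS in 19-volume ice-cold saline homogenates, fluorometrically.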

[2] = biological target: Amyloid-beta precursor protein (Homo sapiens) (UniProt P05067); assay: Inhibition of amyloid beta (1 to 42) aggregation (unknown origin) at 50 uM after 1 hr by thioflavin T fluorescence assay relative to control
How it was run: (§2)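 Aβ42 stock (200 µM in DMSO) centrifuged 12,000 rpm for 10 min; supernatant used. Compound (2 µL of 0.2–4.0 mM DMSO stock) and 2 µL Aβ42 stock added to 76 µL PBS pH 7.4, incubated 1 h at room temperature. 80 µL of 5 µM ThT in 50 mM glycine-NaOH pH 8.5 then added; fluorescence read at excitation 430 nm, emission 488 nm.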

Rattus norvegicus [3] = assay: Toxicity in Wistar rat assessed as ethoxyresorufin-O-deethylation activity in liver measured as resorufin level at 1 umol/100 g body weight, ip by fluorometric analysis relative to control; assay type: organism-based; conditions: in vivo
How it was run: (§3)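 Rats dosed i.p.; after 24 h, liver homogenized 1:3 w/v in 0.1 M sodium phosphate pH 7.4 and centrifuged at 9000 × g, 4 °C, 20 min. Supernatant protein determined by the Biuret method. Ethoxyresorufin-O-deethylation measured fluorometrically as resorufin formed.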

Rattus norvegicus [4] = assay: Toxicity in Wistar rat assessed as lipidperoxidation product level in kidney at 1 umol/100 g body weight, ip by fluorometric analysis relative to control; assay type: organism-based; conditions: in vivo; how it was run: as §1
Rattus norvegicus [5] = assay: Toxicity in Wistar rat assessed as total glutathione level in brain at 6 umol/100 g body weight, ip by fluorometric analysis relative to control; assay type: organism-based; conditions: in vivo; how it was run: as §1
Rattus norvegicus [6] = assay: Toxicity in Wistar rat assessed as GSH level in brain at 6 umol/100 g body weight, ip by fluorometric analysis relative to control; assay type: organism-based; conditions: in vivo
Rattus norvegicus [7] = assay: Toxicity in Wistar rat assessed as lipidperoxidation product level in kidney at 6 umol/100 g body weight, ip by fluorometric analysis relative to control; assay type: organism-based; conditions: in vivo; how it was run: as §1
Rattus norvegicus [8] = assay: Toxicity in Wistar rat assessed as ethoxyresorufin-O-deethylation activity in liver measured as resorufin level at 6 umol/100 g body weight, ip by fluorometric analysis relative to control; assay type: organism-based; conditions: in vivo; how it was run: as §3
Rattus norvegicus [9] = assay: Toxicity in Wistar rat assessed as total glutathione level in liver at 1 umol/100 g body weight, ip by fluorometric analysis relative to control; assay type: organism-based; conditions: in vivo; how it was run: as §1
Rattus norvegicus [10] = assay: Toxicity in Wistar rat assessed as lipidperoxidation product level in brain at 6 umol/100 g body weight, ip by fluorometric analysis relative to control; assay type: organism-based; conditions: in vivo; how it was run: as §1
Rattus norvegicus [11] = assay: Toxicity in Wistar rat assessed as GSH level in kidney at 6 umol/100 g body weight, ip by fluorometric analysis relative to control; assay type: organism-based; conditions: in vivo
[12] = biological target: Amyloid-beta precursor protein (Homo sapiens) (UniProt P05067); assay: Inhibition of amyloid beta (1 to 42) aggregation (unknown origin) at 100 uM after 1 hr by thioflavin T fluorescence assay relative to control; how it was run: as §2
[13] = biological target: Amyloid-beta precursor protein (Homo sapiens) (UniProt P05067); assay: Inhibition of amyloid beta (1 to 42) aggregation (unknown origin) after 1 hr by thioflavin T fluorescence assay; how it was run: as §2
Rattus norvegicus [14] = assay: Toxicity in Wistar rat assessed as GSH level in liver at 1 umol/100 g body weight, ip by fluorometric analysis relative to control; assay type: organism-based; conditions: in vivo
Rattus norvegicus [15] = assay: Antialzheimer activity in Wistar rat scopolamine-induced cognition impairment model assessed as total exploration time at 1 umol/100 g body weight, ip treated for 5 mins prior to scopolamine-challenge by eight-arm radial maze test relative to control; assay type: functional
How it was run: (§4)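 Female 60-day-old Wistar rats (Han:Wist) trained in an eight-arm radial maze to error-free trials under 60 s on three consecutive days; each animal served as its own control. Test agent given i.p. in saline 5 min before scopolamine (0.05 mg/100 g b. wt., i.p. in saline). Errors plus baits not found after 10 min, and total searching time, recorded before and 20, 60, 120 min after scopolamine; n = 14, mean ± SEM.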

Rattus norvegicus [16] = assay: Antialzheimer activity in Wistar rat scopolamine-induced cognition impairment model assessed as decrease in amount of errors plus baits not found during exploration at 1 umol/100 g body weight, ip treated for 5 mins prior to scopolamine-challenge measured after 20 to 120 mins by eight-arm radial maze test; assay type: functional, organism-based; how it was run: as §4
Rattus norvegicus [17] = assay: Toxicity in Wistar rat assessed as GSSG level in liver at 1 umol/100 g body weight, ip by fluorometric analysis relative to control; assay type: organism-based; conditions: in vivo; how it was run: as §1
Rattus norvegicus [18] = assay: Toxicity in Wistar rat assessed as change in movement at 1 umol/100 g body weight, ip; assay type: organism-based; conditions: in vivo
[19] = Induction of nitric oxide release in PBS at 100 uM at pH 7.4 after 24 hrs by Griess method relative to control; assay type: physicochemical; conditions: buffer, pH 7.4, 24 h
How it was run: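 Test compound at 100 µM in phosphate buffer pH 7.4, alone or with 90 µL rat serum added, incubated 37 °C for 24 h. Griess reagent added, then 30 min at 37 °C with gentle shaking; absorbance read at 540 nm and blank-corrected. Nitrite quantified against an NaNO2 calibration curve and expressed as % of a theoretical 1 mol NO per mol nitrate; n = 3.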

Rattus norvegicus [20] = assay: Toxicity in Wistar rat assessed as body weight at 1 umol/100 g body weight, ip relative to control; assay type: organism-based; conditions: in vivo
Rattus norvegicus [21] = assay: Toxicity in Wistar rat assessed as lipidperoxidation product level in liver at 1 umol/100 g body weight, ip relative to control; assay type: organism-based; conditions: in vivo
Rattus norvegicus [22] = assay: Toxicity in Wistar rat assessed as liver weight at 6 umol/100 g body weight, ip relative to control; assay type: organism-based; conditions: in vivo
Rattus norvegicus [23] = assay: Toxicity in Wistar rat assessed as GSH level in kidney at 1 umol/100 g body weight, ip by fluorometric analysis relative to control; assay type: organism-based; conditions: in vivo
Rattus norvegicus [24] = assay: Toxicity in Wistar rat assessed as GSSG level in kidney at 6 umol/100 g body weight, ip by fluorometric analysis relative to control; assay type: organism-based; conditions: in vivo; how it was run: as §1
Rattus norvegicus [25] = assay: Toxicity in Wistar rat scopolamine-induced cognition impairment model assessed as change in movement at 1 umol/100 g body weight, ip; assay type: organism-based; conditions: in vivo
How it was run: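 60-day-old female Wistar rats were trained in an eight-arm radial maze to no errors in under 60 s on 3 consecutive days; each rat served as its own control. Compound in saline was given i.p., then scopolamine (0.05 mg/100 g, saline, i.p.) 5 min later. Errors plus baits not found after 10 min and total searching time were recorded before and 20, 60 and 120 min after scopolamine; n = 14, mean ± SEM.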

Sequence of Amyloid-beta precursor protein (Homo sapiens) (P05067 whole entry): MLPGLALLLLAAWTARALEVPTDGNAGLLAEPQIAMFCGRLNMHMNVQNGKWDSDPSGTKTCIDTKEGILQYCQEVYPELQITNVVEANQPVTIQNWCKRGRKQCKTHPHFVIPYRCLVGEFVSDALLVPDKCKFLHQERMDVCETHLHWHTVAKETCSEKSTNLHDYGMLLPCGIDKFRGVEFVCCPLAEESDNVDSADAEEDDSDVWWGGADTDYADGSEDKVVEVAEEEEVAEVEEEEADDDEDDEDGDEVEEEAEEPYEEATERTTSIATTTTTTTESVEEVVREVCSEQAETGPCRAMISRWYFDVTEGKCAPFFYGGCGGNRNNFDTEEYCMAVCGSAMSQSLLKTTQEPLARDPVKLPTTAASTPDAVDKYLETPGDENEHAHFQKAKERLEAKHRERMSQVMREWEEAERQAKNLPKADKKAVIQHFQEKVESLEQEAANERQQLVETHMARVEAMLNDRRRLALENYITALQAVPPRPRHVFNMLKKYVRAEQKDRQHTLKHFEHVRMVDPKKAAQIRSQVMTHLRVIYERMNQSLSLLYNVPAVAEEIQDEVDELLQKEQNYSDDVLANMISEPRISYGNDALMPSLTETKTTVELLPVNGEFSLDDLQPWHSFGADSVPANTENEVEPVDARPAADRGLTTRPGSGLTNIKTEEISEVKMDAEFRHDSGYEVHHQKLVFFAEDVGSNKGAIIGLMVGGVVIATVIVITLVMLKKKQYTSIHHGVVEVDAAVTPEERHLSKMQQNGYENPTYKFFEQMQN

## COc1ccc2c(c1)oc1cccc(CN(C(=O)CCO[N+](=O)[O-])C(C)C)c12
Rattus norvegicus [1]
  Activity: 418 µg/g
[2]
  inhibition: 19%
Rattus norvegicus [3]
  Activity: 114 pmol/mg/min
Rattus norvegicus [4]
  Activity: 93.2 nmol/g
Rattus norvegicus [5]
  Activity: 830 µg/g
Rattus norvegicus [6]
  Activity: 672 µg/g
Rattus norvegicus [7]
  Activity: 96.2 nmol/g
Rattus norvegicus [8]
  Activity: 121 pmol/mg/min
Rattus norvegicus [9]
  Activity: 3365 µg/g
Rattus norvegicus [10]
  Activity: 156 nmol/g
Rattus norvegicus [11]
  Activity: 1483 µg/g
[12]
  inhibition: 25%
[13]
  inhibition: Dose-dependent effect
Rattus norvegicus [14]
  Activity: 2542 µg/g
Rattus norvegicus [15]
  Time: 175 s
Rattus norvegicus [16]
  Activity: Active
Rattus norvegicus [17]
  Activity: 411 µg/g
Rattus norvegicus [18]
  Activity: Non-toxic
[19]
  Activity: 4.8%
Rattus norvegicus [20]
  Activity: 264 g
Rattus norvegicus [21]
  Activity: 57.7 nmol/g
Rattus norvegicus [22]
  Activity: 8 g
Rattus norvegicus [23]
  Activity: 1462 µg/g
Rattus norvegicus [24]
  Activity: 159 µg/g
Rattus norvegicus [25]
  Activity: Non-toxic
